ChEMBL document CHEMBL3286129, “Optimization of peptidomimetic boronates bearing a P3 bicyclic scaffold as proteasome inhibitors” (Eur J Med Chem, 2014)

Columns and labels:
Type in all cases: functional
[1] = tested on: NCI-H322M; assay: Growth inhibition of human NCI-H322M cells
[2] = Growth inhibition of human HCC2998 cells; conditions: HCC 2998
[3] = tested on: HCT-116; assay: Growth inhibition of human HCT116 cells
[4] = Growth inhibition of human HCT15 cells
[5] = tested on: KM12; assay: Growth inhibition of human KM12 cells
[6] = tested on: SW-620; assay: Growth inhibition of human SW620 cells
[7] = tested on: SF-268; assay: Growth inhibition of human SF268 cells
[8] = Growth inhibition of human SF295 cells; conditions: SF-295
[9] = tested on: SNB-19; assay: Growth inhibition of human SNB19 cells
[10] = tested on: U-251; assay: Growth inhibition of human U251 cells
[11] = tested on: M14; assay: Growth inhibition of human M14 cells
[12] = tested on: MDA-MB-435; assay: Growth inhibition of human MDA-MB-435 cells
[13] = Growth inhibition of human UACC62 cells; conditions: UACC-62
[14] = Growth inhibition of human OVCAR8 cells
[15] = tested on: SK-OV-3; assay: Growth inhibition of human SKOV3 cells
[16] = tested on: A498; assay: Growth inhibition of human A498 cells
[17] = tested on: CAKI-1; assay: Growth inhibition of human CAKI-1 cells
[18] = Growth inhibition of human RXF393 cells
[19] = tested on: SN12C; assay: Growth inhibition of human SN12C cells
[20] = tested on: PC-3; assay: Growth inhibition of human PC3 cells
[21] = tested on: DU-145; assay: Growth inhibition of human DU145 cells
[22] = tested on: MDA-MB-231; assay: Growth inhibition of human MDA-MB-231 cells
[23] = Growth inhibition of human Hs 578T cells
[24] = tested on: T47D; assay: Growth inhibition of human T47D cells
[25] = tested on: MDA-MB-468; assay: Growth inhibition of human MDA-MB-468 cells
[26] = Cytotoxicity against human colon cancer cells assessed as cell growth at 10 uM relative to control; conditions: Cancer cell lines, read-out: Activity
Method in brief: (§1)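 Single-concentration screen against a panel of human cancer cell lines. Each value is the mean percent growth across the cell lines of that tumour subpanel.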

[27] = Cytotoxicity against human CNSC cells assessed as cell growth at 10 uM relative to control; conditions: read-out: Activity; method in brief: as §1
[28] = Cytotoxicity against human melanoma cells assessed as cell growth at 10 uM relative to control; conditions: read-out: Activity; method in brief: as §1
[29] = Cytotoxicity against human ovarian cancer cells assessed as cell growth at 10 uM relative to control; conditions: Cancer cell lines, read-out: Activity; method in brief: as §1
[30] = Cytotoxicity against human renal cancer cells assessed as cell growth at 10 uM relative to control; conditions: Cancer cell lines, read-out: Activity; method in brief: as §1
[31] = tested on: CCRF-CEM; assay: Growth inhibition of human CCRF-CEM cells
[32] = tested on: HL-60(TB); assay: Growth inhibition of human HL-60(TB) cells
[33] = tested on: K562; assay: Growth inhibition of human K562 cells
[34] = tested on: RPMI-8226; assay: Growth inhibition of human RPMI8226 cells
[35] = tested on: A549; assay: Growth inhibition of human A549/ATCC cells
[36] = tested on: NCI-H23; assay: Growth inhibition of human NCI-H23 cells
[37] = read-out: LC50 (the source's name)

## CC(C)C[C@H](NC(=O)Cn1ccc2ccc(Br)cc2c1=O)B(O)O
[1]
  GI50: > 100 µM
  TGI: > 100 µM
[1]; [37]
  CC50: > 100 µM
[2]
  GI50: 2.46 µM
  LC50: 31.4 µM
  TGI: 6.37 µM
[3]
  GI50: 0.6 µM
  LC50: 95.8 µM
  TGI: 3.57 µM
[4]; HCT-15
  GI50: 3.04 µM
  TGI: > 100 µM
[4]; HCT-15, read-out: LC50 (the source's name)
  CC50: > 100 µM
[5]
  GI50: 3.55 µM
  LC50: > 100 µM
  TGI: 17.3 µM
[6]
  GI50: 0.46 µM
  LC50: > 100 µM
  TGI: 8.19 µM
[7]
  GI50: 3.76 µM
  LC50: > 100 µM
  TGI: 31.9 µM
[8]
  GI50: 2.03 µM
  LC50: 86.4 µM
  TGI: 15.9 µM
[9]
  GI50: 3.86 µM
  TGI: > 100 µM
[9]; [37]
  CC50: > 100 µM
[10]
  GI50: 5.56 µM
  TGI: > 100 µM
[10]; [37]
  CC50: > 100 µM
[11]
  GI50: 1.25 µM
  LC50 (concentration killing 50% of cells): > 100 µM
  TGI: 6.73 µM
[12]
  GI50: 0.33 µM
  TGI: 1.29 µM
[12]; [37]
  CC50: 5.88 µM
[13]
  GI50: 1.86 µM
  LC50 (concentration killing 50% of cells): 97 µM
  TGI: 10.4 µM
[14]; OVCAR-8
  GI50: 3.53 µM
  TGI: > 100 µM
[14]; OVCAR-8, read-out: LC50 (the source's name)
  CC50: > 100 µM
[15]
  GI50: 8.73 µM
  LC50: > 100 µM
  TGI: > 100 µM
[16]
  GI50: 0.1 µM
  LC50: 28.6 µM
  TGI: 0.58 µM
[17]
  GI50: 0.41 µM
  TGI: 10.5 µM
[17]; [37]
  CC50: > 100 µM
[18]; RXF 393
  GI50: 0.43 µM
  TGI: 1.77 µM
[18]; RXF 393, read-out: LC50 (the source's name)
  CC50: 5.99 µM
[19]
  GI50: 3.52 µM
  TGI: 55.2 µM
[19]; [37]
  CC50: > 100 µM
[20]
  GI50: 6.31 µM
  TGI: > 100 µM
[20]; [37]
  CC50: > 100 µM
[21]
  GI50: 6.05 µM
  TGI: > 100 µM
[21]; [37]
  CC50: > 100 µM
[22]
  GI50: 3.18 µM
  TGI: 19.8 µM
[22]; [37]
  CC50: > 100 µM
[23]
  GI50: 2.94 µM
  TGI: 75.1 µM
[23]; [37]
  CC50: > 100 µM
[24]
  GI50: 0.78 µM
  TGI: 12.4 µM
[24]; [37]
  CC50: > 100 µM
[25]
  GI50: 0.3 µM
  TGI: 1.1 µM
[25]; [37]
  CC50: > 100 µM
[26]
  growth at 10 µM: 3.27%
[27]
  growth at 10 µM: 24.3%
[28]
  growth at 10 µM: -17.1%
[29]
  growth at 10 µM: 37.5%
[30]
  growth at 10 µM: -8.89%
[31]
  GI50: 0.44 µM
  TGI: > 100 µM
[31]; [37]
  CC50: > 100 µM
[32]
  GI50: 0.38 µM
  TGI: 5.34 µM
[32]; [37]
  CC50: > 100 µM
[33]
  GI50: 3.15 µM
  TGI: > 100 µM
[33]; [37]
  CC50: > 100 µM
[34]
  GI50: 0.32 µM
  TGI: > 100 µM
[34]; [37]
  CC50: > 100 µM
[35]
  GI50: 4.58 µM
  TGI: > 100 µM
[35]; [37]
  CC50: > 100 µM
[36]
  GI50: 5.05 µM
  TGI: > 100 µM
[36]; [37]
  CC50: > 100 µM
